Experimental data taken from ChEMBL document CHEMBL2429806, “Designed Trpzip-3 β-Hairpin Inhibits Amyloid Formation in Two Different Amyloid Systems” (ACS Med Chem Lett, 2013).

Molecular target: Transthyretin (Homo sapiens) (UniProt P02766)
Experiment: Inhibition of transthyretin (unknown origin) aggregation at 2 mol equiv measured at 36 hrs by congo red assay relative to control
How it was run: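 TTR aggregation was induced at pH 4.5 with or without the test agent. Aggregation was scored by Congo red at its peak, 36 h. Thioflavin T was not usable because dissolved, filtered TTR gives high background fluorescence.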

inhibition: > 90%
Compound: O=C(O)c1cc(-c2ccc(F)cc2F)ccc1O
